ChEMBL document CHEMBL4689842, “EUbOPEN Chemogenomics Library wave 1” (2021)

Test system: U2OS
Test: Multiplex assay against U2OS
Format: toxicity, cell-based
Settings: human
Procedure, shortened: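 Tubulin, mitochondrial-mass and membrane-permeability phenotypes are per cents of healthy-nucleus cells. Cells were gated by CellPathfinder machine learning into Hoechst high-intensity objects or normal cells, normal cells into healthy, pyknosed or fragmented nuclei, and pyknosed cells into mitotic or apoptotic. Before that, live cells stained at seeding with Hoechst33342, BioTracker Green Microtubule Cytoskeleton Dye, MitoTracker Red and Annexin V Alexa Fluor 680 were imaged on a CQ1 microscope at 37°C and 5% CO2 after compound addition.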

[1] = 12 h, 1 µM, compound concentration 1 uM, replicate 1
[2] = 12 h, 1 µM, compound concentration 1 uM, replicate 2
[3] = 12 h, 10 µM, compound concentration 10 uM, replicate 1
[4] = 12 h, 10 µM, compound concentration 10 uM, replicate 2
[5] = 24 h, 1 µM, compound concentration 1 uM, replicate 1
[6] = 24 h, 1 µM, compound concentration 1 uM, replicate 2
[7] = 24 h, 10 µM, compound concentration 10 uM, replicate 1
[8] = 24 h, 10 µM, compound concentration 10 uM, replicate 2
[9] = 48 h, 1 µM, compound concentration 1 uM, replicate 1
[10] = 48 h, 1 µM, compound concentration 1 uM, replicate 2
[11] = 48 h, 10 µM, compound concentration 10 uM, replicate 1
[12] = 48 h, 10 µM, compound concentration 10 uM, replicate 2

## Cc1ccc(C)c(Oc2ccncc2C(=O)N2CCN(C3CC3)c3ccccc32)c1
[1]
  Population Apoptotic (%): 53%
  Population Fragmented Nuclei (%): 10%
  Population Healthy Nuclei (%): 77%
  Population Hoechst High Intensity Objects (%): 7%
  Population Normal (%): 92%
  Total Cell Count: 135
[2]
  Population Apoptotic (%): 66%
  Population Healthy Nuclei (%): 75%
  Population Hoechst High Intensity Objects (%): 10%
  Population Normal (%): 89%
  Total Cell Count: 73
[3]
  Population Apoptotic (%): 48%
  Population Fragmented Nuclei (%): 15%
  Population Healthy Nuclei (%): 61%
  Population Hoechst High Intensity Objects (%): 6%
  Population Mitotic Cells (%): 51%
  Population Normal (%): 93%
  Total Cell Count: 132
[4]
  Population Apoptotic (%): 33%
  Population Fragmented Nuclei (%): 6%
  Population Healthy Nuclei (%): 72%
  Population Hoechst High Intensity Objects (%): 3%
  Population Normal (%): 96%
  Total Cell Count: 59
[5]
  Population Apoptotic (%): 47%
  Population Fragmented Nuclei (%): 8%
  Population Healthy Nuclei (%): 76%
  Population Hoechst High Intensity Objects (%): 3%
  Population Mitotic Cells (%): 52%
  Population Normal (%): 96%
  Total Cell Count: 137
[6]
  Population Apoptotic (%): 42%
  Population Fragmented Nuclei (%): 27%
  Population Healthy Nuclei (%): 60%
  Population Hoechst High Intensity Objects (%): 6%
  Population Normal (%): 93%
  Total Cell Count: 71
[7]
  Population Apoptotic (%): 51%
  Population Healthy Nuclei (%): 50%
  Population Hoechst High Intensity Objects (%): 10%
  Population Mitotic Cells (%): 48%
  Population Normal (%): 89%
  Total Cell Count: 152
[8]
  Population Apoptotic (%): 53%
  Population Healthy Nuclei (%): 66%
  Population Hoechst High Intensity Objects (%): 7%
  Population Normal (%): 92%
  Total Cell Count: 65
[9]
  Population Apoptotic (%): 46%
  Population Fragmented Nuclei (%): 4%
  Population Healthy Nuclei (%): 82%
  Population Hoechst High Intensity Objects (%): 3%
  Population Mitotic Cells (%): 53%
  Population Normal (%): 96%
  Total Cell Count: 139
[10]
  Population Apoptotic (%): 36%
  Population Fragmented Nuclei (%): 6%
  Population Healthy Nuclei (%): 79%
  Population Hoechst High Intensity Objects (%): 4%
  Population Mitotic Cells (%): 63%
  Population Normal (%): 95%
  Total Cell Count: 69
[11]
  Population Apoptotic (%): 61%
  Population Fragmented Nuclei (%): 14%
  Population Healthy Nuclei (%): 42%
  Population Hoechst High Intensity Objects (%): 9%
  Population Mitotic Cells (%): 38%
  Population Normal (%): 90%
  Total Cell Count: 213
[12]
  Population Apoptotic (%): 33%
  Population Fragmented Nuclei (%): 22%
  Population Healthy Nuclei (%): 55%
  Population Hoechst High Intensity Objects (%): 1%
  Population Normal (%): 98%
  Total Cell Count: 83

## O=C(c1cc2c(cc1F)OC(c1ccc(F)cc1)(c1ccc(Cl)cc1Cl)O2)N1CCOCC1 (stereo unspecified)
[1]
  Population Apoptotic (%): 57%
  Population Fragmented Nuclei (%): 19%
  Population Healthy Nuclei (%): 67%
  Population Hoechst High Intensity Objects (%): 10%
  Population Membrane Permeable-Phenotype (%): 7%
  Population Mitochondria Different-Phenotype (%): 17%
  Population Mitotic Cells (%): 42%
  Population Normal (%): 89%
  Population Pyknosed Nuclei (%): 13%
  Total Cell Count: 120
[2]
  Population Apoptotic (%): 50%
  Population Fragmented Nuclei (%): 18%
  Population Healthy Nuclei (%): 68%
  Population Hoechst High Intensity Objects (%): 7%
  Population Membrane Permeable-Phenotype (%): 9%
  Population Mitochondria Different-Phenotype (%): 12%
  Population Mitotic Cells (%): 50%
  Population Normal (%): 92%
  Population Pyknosed Nuclei (%): 12%
  Population Tubulin-Different-Phenotype (%): 15%
  Total Cell Count: 78
[3]
  Population Apoptotic (%): 50%
  Population Healthy Nuclei (%): 67%
  Population Hoechst High Intensity Objects (%): 8%
  Population Membrane Permeable-Phenotype (%): 46%
  Population Mitotic Cells (%): 50%
  Population Normal (%): 91%
  Population Pyknosed Nuclei (%): 21%
  Total Cell Count: 116
[4]
  Population Apoptotic (%): 71%
  Population Fragmented Nuclei (%): 10%
  Population Healthy Nuclei (%): 78%
  Population Hoechst High Intensity Objects (%): 4%
  Population Membrane Permeable-Phenotype (%): 47%
  Population Mitochondria Different-Phenotype (%): 96%
  Population Mitotic Cells (%): 28%
  Population Normal (%): 95%
  Population Pyknosed Nuclei (%): 10%
  Population Tubulin-Different-Phenotype (%): 100%
  Total Cell Count: 52
[5]
  Population Apoptotic (%): 44%
  Population Fragmented Nuclei (%): 17%
  Population Healthy Nuclei (%): 68%
  Population Hoechst High Intensity Objects (%): 7%
  Population Membrane Permeable-Phenotype (%): 5%
  Population Mitochondria Different-Phenotype (%): 14%
  Population Mitotic Cells (%): 55%
  Population Normal (%): 92%
  Population Pyknosed Nuclei (%): 14%
  Population Tubulin-Different-Phenotype (%): 12%
  Total Cell Count: 130
[6]
  Population Apoptotic (%): 33%
  Population Fragmented Nuclei (%): 5%
  Population Healthy Nuclei (%): 88%
  Population Hoechst High Intensity Objects (%): 10%
  Population Membrane Permeable-Phenotype (%): 10%
  Population Mitochondria Different-Phenotype (%): 15%
  Population Mitotic Cells (%): 66%
  Population Normal (%): 89%
  Population Pyknosed Nuclei (%): 5%
  Population Tubulin-Different-Phenotype (%): 21%
  Total Cell Count: 85
[7]
  Population Apoptotic (%): 67%
  Population Fragmented Nuclei (%): 16%
  Population Healthy Nuclei (%): 55%
  Population Hoechst High Intensity Objects (%): 8%
  Population Membrane Permeable-Phenotype (%): 48%
  Population Mitochondria Different-Phenotype (%): 98%
  Population Mitotic Cells (%): 32%
  Population Normal (%): 91%
  Population Pyknosed Nuclei (%): 28%
  Population Tubulin-Different-Phenotype (%): 100%
  Total Cell Count: 137
[8]
  Population Apoptotic (%): 66%
  Population Fragmented Nuclei (%): 8%
  Population Healthy Nuclei (%): 62%
  Population Hoechst High Intensity Objects (%): 6%
  Population Membrane Permeable-Phenotype (%): 64%
  Population Mitochondria Different-Phenotype (%): 100%
  Population Mitotic Cells (%): 33%
  Population Normal (%): 93%
  Population Pyknosed Nuclei (%): 29%
  Total Cell Count: 58
[9]
  Population Apoptotic (%): 62%
  Population Fragmented Nuclei (%): 14%
  Population Healthy Nuclei (%): 75%
  Population Hoechst High Intensity Objects (%): 7%
  Population Membrane Permeable-Phenotype (%): 4%
  Population Mitochondria Different-Phenotype (%): 11%
  Population Mitotic Cells (%): 37%
  Population Normal (%): 92%
  Population Pyknosed Nuclei (%): 9%
  Population Tubulin-Different-Phenotype (%): 9%
  Total Cell Count: 127
[10]
  Population Apoptotic (%): 60%
  Population Fragmented Nuclei (%): 8%
  Population Healthy Nuclei (%): 84%
  Population Hoechst High Intensity Objects (%): 4%
  Population Membrane Permeable-Phenotype (%): 6%
  Population Mitochondria Different-Phenotype (%): 13%
  Population Mitotic Cells (%): 40%
  Population Normal (%): 96%
  Population Pyknosed Nuclei (%): 6%
  Population Tubulin-Different-Phenotype (%): 16%
  Total Cell Count: 78
[11]
  Population Apoptotic (%): 57%
  Population Fragmented Nuclei (%): 20%
  Population Healthy Nuclei (%): 44%
  Population Hoechst High Intensity Objects (%): 14%
  Population Membrane Permeable-Phenotype (%): 65%
  Population Mitochondria Different-Phenotype (%): 93%
  Population Mitotic Cells (%): 42%
  Population Normal (%): 85%
  Population Pyknosed Nuclei (%): 34%
  Population Tubulin-Different-Phenotype (%): 100%
  Total Cell Count: 179
[12]
  Population Apoptotic (%): 71%
  Population Fragmented Nuclei (%): 17%
  Population Healthy Nuclei (%): 50%
  Population Hoechst High Intensity Objects (%): 8%
  Population Membrane Permeable-Phenotype (%): 76%
  Population Mitochondria Different-Phenotype (%): 100%
  Population Mitotic Cells (%): 28%
  Population Normal (%): 91%
  Population Pyknosed Nuclei (%): 31%
  Total Cell Count: 75
